GRK2 inh: compounds blocking aptamer binding on GRK2 – biochemical, human GRK2, bead flow cytometry, HTS, primary screen. Beta-adrenergic receptor kinase 1 (Homo sapiens), P25098. FAM-aptamer displacement from GRK2. inhibition of aptamer binding, % at 10 µM. actives 0.59% (n = 330,000). AID 488847, 2010;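 active = inhibition of aptamer binding above 40%, roughly 3 SD of noise, on plates passing a quality check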;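 also: median bead fluorescence of bound FAM aptamer so fluorescent compounds give negative values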
CAL PDZ FP-1: untagged CAL PDZ binding inhibitors, primary screen, biochemical, fluorescence polarization, HTS | Golgi-associated PDZ and coiled-coil motif-containing protein (Homo sapiens), Q9HD26 | purified CAL PDZ, TMR-peptide fluorescence polarization, 1 h | inhibition, % at 24.9 µM | actives 0.92% (n = 300,000) | AID 602252, 2012;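 active = mean inhibition of at least 30% with at least half of replicates also reaching 30%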
Tn7 DDE FP: inhibitors of Tn7 peptide binding to fibrin DD(E), primary screen, biochemical, fluorescence polarization, human fibrin, Tn7 probe | actives 0.13% (n = 370,000) | FP displacement of FITC-Tn7 peptide from fibrin DD(E); 0% = median of compound wells per plate | AID 720508, 2013 | inhibition, % at 8.3 µM | Fibrinogen beta chain (Homo sapiens), P02675;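 active = inhibition above the mean of compounds falling within the control limits plus 3 SD of them, cut at about 14% in these data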
Target sequence (P02675 whole entry, looked up): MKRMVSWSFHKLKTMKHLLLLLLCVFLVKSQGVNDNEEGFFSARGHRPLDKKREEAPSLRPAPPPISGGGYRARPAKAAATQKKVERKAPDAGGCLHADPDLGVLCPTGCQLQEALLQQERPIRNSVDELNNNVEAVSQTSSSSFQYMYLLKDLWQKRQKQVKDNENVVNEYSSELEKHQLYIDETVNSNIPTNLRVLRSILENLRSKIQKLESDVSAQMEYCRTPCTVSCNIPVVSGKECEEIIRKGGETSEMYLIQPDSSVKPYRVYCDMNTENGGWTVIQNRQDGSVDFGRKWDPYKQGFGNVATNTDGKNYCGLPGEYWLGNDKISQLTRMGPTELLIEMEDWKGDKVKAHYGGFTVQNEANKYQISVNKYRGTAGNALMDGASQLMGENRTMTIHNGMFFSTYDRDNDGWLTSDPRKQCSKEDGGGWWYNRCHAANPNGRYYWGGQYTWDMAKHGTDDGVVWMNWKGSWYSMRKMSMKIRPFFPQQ
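Assay system: Fibrin-DD(E) protein isolated from polymerized human fibrin clots; read-out basis: percent inhibition; medium: Tris/NaCl/CaCl2 buffer, pH 7.8; signal: FP measurement; incubation: 10 min plus 3 h, room temperature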
DDE Tn6 FP inh: inhibitors of Tn6 peptide binding to fibrin DD(E), primary screen, biochemical, fluorescence polarization, human fibrin, Tn6 probe | Fibrin DD(E) TRITC-Tn6 fluorescence polarization displacement | inhibition, % at 8.3 µM | actives 0.21% (n = 370,000) | AID 720509, 2013;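 active = inhibition above a per-campaign cutoff: mean of compounds within control limits plus 3 SD, cut at about 15% in these data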
ARNT TACC3 PPI: disruptors of ARNT/TACC3 protein interaction, primary screen, biochemical, AlphaScreen, single concentration; AlphaScreen His-ARNT PAS-B/GST-TACC3 binding, luminescence; TACC3 fragment carries E629A point mutation; inhibition, % at 9.99 µM; actives 0.66% (n = 390,000); AID 623870, 2012;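 active = mean inhibition of replicates at least 50% and at least half of replicates each reaching 50%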
CAL PDZ FP-2: CAL PDZ peptide-binding inhibitors, primary screen, biochemical, fluorescence polarization, Cer-tagged CAL PDZ, HTS; Golgi-associated PDZ and coiled-coil motif-containing protein (Homo sapiens), Q9HD26; purified CAL PDZ, TMR-peptide fluorescence polarization, 1 h; inhibition, % at 20 µM; actives 0.02% (n = 330,000); AID 504414, 2011;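 active = highest replicate inhibition of at least 40%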
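Test system: tagged CAL PDZ domain / Buffer or medium: sodium phosphate/NaCl buffer pH 7.4 with TCEP, IgG, Thesit / Reagent: TMR-labelled reporter peptide T*-PRC34 bound in PDZ groove / Compound dosing: single point, 20 µM / Schedule: 1 h incubation at room temperature before polarization reading / Technique: fluorescence polarization (mP) / Benchmarks: unlabelled peptide, DMSO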
GRK2 CP1: GRK2 aptamer-displacing inhibitors, retest, confirmation, biochemical, cherry pick 1, bead flow cytometry. actives 4% (n = 2,000). shares compounds with GRK2 inh. aptamer displacement, % at 10 µM. bead-bound GRK2, FAM-aptamer displacement. AID 504451, 2011;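 active = aptamer displacement above 40%, near three times the noise of non-fluorescent compounds, on plates passing quality checks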;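 also: negative values mostly reflect intrinsic compound fluorescence rather than true enhancement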
FAM quench CP1: aptamer fluorescence quenching in GRK2 counter-screen. shares compounds with GRK2 inh. Carboxyfluorescein RNA aptamer on beads, flow cytometry quenching; active compounds read low. fluorescence response (% of DMSO), % at 10 µM. 2,000 tested, under 10 active. AID 504580;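 active = compounds that quench the bead-bound fluorescent RNA probe, cutting fluorescence to under half of the solvent control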;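 also: counterscreen run without GRK2 so only probe quenching by compound is measured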
GRK2 CP2: GRK2 aptamer-displacing inhibitors, hit retest, confirmation, biochemical, cherry pick 2, bead flow cytometry; shares compounds with GRK2 inh; 360 tested, under 10 active; inhibition of aptamer binding, % at 10 µM; bead-bound GRK2, FAM-aptamer displacement;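 active = inhibition of aptamer binding above 40%, about triple the noise seen with nonglowing compounds, on plates passing quality control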;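 also: negative values mostly come from compounds that fluoresce themselves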
FAM quench SP: counter-screen for GRK2 binding hits: quenchers of fluorescent RNA aptamer. shares compounds with GRK2 inh. carboxyfluorescein RNA aptamer beads, flow cytometry quenching; active compounds read low. fluorescence response vs DMSO, % at 10 µM. 360 tested, under 10 active;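 active = response vs DMSO under 50%, meaning signal dropped by over half, treated as fluorescence quencher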;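 also: labelled aptamer on streptavidin beads without GRK2 as a quench counter-screen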
A number is an active result; - = inactive; ? = inconclusive; . = no result shown. Only some compounds are listed: those with a hit (about 1.8% of all), similar ones and a draw of the others.

SMILES | GRK2 inh | CAL PDZ FP-1 | Tn7 DDE FP | DDE Tn6 FP inh | ARNT TACC3 PPI | CAL PDZ FP-2 | GRK2 CP1 | FAM quench CP1 | others
CCN1CCCC1Cn1cnc2c([nH]c3ccc(Cl)cc32)c1=O (stereo not drawn) | 92 | - | - | - | - | - | - | -
CCCS(=O)(=O)n1nc(-c2ccc(OC)cc2)cc1N | - | . | - | - | - | - | . | .
COc1ccc(NC(=O)N(C)C[C@@H]2Oc3ccc(NS(C)(=O)=O)cc3C(=O)N([C@@H](C)CO)C[C@H]2C)cc1 | . | . | . | . | - | . | . | .
COCCOC(=O)C1=C(C)N=C2SCCC(=O)N2C1c1cccs1 (stereo not drawn) | 81 | - | - | - | - | - | - | -
Cc1oc(-c2ccccc2F)nc1CN1CCC(C(=O)NC2CCCc3ccccc32)CC1 (stereo not drawn) | - | - | - | - | - | - | - | -
Cc1ccsc1C(=O)OCC(=O)c1cc(C)n(C)c1C | 46 | - | - | - | . | - | . | . | GRK2 CP2=-;FAM quench SP=?
COc1ccc(Cl)cc1S(=O)(=O)NCc1cccs1 | 51.0 | . | - | - | - | - | - | -
NC(=O)c1ccsc1NC(=O)COC(=O)CNC(=O)c1ccc(F)cc1 | 55 | - | - | - | - | - | - | -
Cc1ccc(C2C3=C(CCCC3=O)Nc3nc(SCC(=O)NCc4ccco4)[nH]c(=O)c32)cc1 (stereo not drawn) | - | - | - | - | - | - | . | . | GRK2 CP2=-;FAM quench SP=-
CCC(=O)N1N=C(c2cccs2)CC1c1ccc(C)cc1 (stereo not drawn) | - | - | - | - | - | - | . | .
Cc1nnc(NC(=O)CSc2cn(CCNC(=O)c3ccccc3)c3ccccc23)s1 | - | . | - | - | - | - | . | .
C[C@@H]1CCCCO[C@@H](CN(C)Cc2ccc(Cl)c(Cl)c2)[C@H](C)CN([C@H](C)CO)C(=O)c2cc(NS(=O)(=O)c3cn(C)cn3)ccc2O1 | . | . | . | . | - | . | . | .
CC=Cc1ccc2n(c1=O)C[C@@H]1[C@@H](CO)[C@H](C(=O)NCCc3ccncc3)N(CCC(F)(F)F)[C@H]21 (mixture of isomers) | . | . | . | . | - | . | . | .
O=S(=O)(Nc1ncnc2sc3c(c12)CCC3)c1cc(F)ccc1F | - | - | - | - | - | - | . | .
CCOC(=O)NC(=O)/C(N=Nc1cc(C)cc(C)c1)=C(\C)O | - | - | - | - | - | - | . | .
CCCNC(=O)COC(=O)CCC(=O)c1ccc(F)cc1 | - | . | - | - | - | - | . | .
CC(=O)Nc1cccc(C(=O)OC(C)C(=O)N2CCc3ccccc32)c1 (stereo not drawn) | - | - | - | - | - | - | . | .
C[C@H]1[C@@H](C(=O)N2CCCC2)CC(=O)/C(=N/OCc2ccccc2)C[C@@H]1c1ccccc1 | . | . | - | - | . | . | . | .
COCCNC(=O)c1ccc(Cl)c(S(=O)(=O)Nc2cccc(C)c2C)c1 | 65 | - | - | - | - | - | . | . | GRK2 CP2=-;FAM quench SP=-
COc1ccccc1S(=O)(=O)N[C@@H]1CC[C@H](CCn2cc(C3CCCCC3)nn2)O[C@@H]1CO | . | . | . | . | - | . | . | .
CC1CCCC(C)N1C(=O)COC(=O)/C=C/c1ccc(Br)o1 (stereo not drawn) | 43 | . | - | - | - | - | - | -
COc1ccc(S(=O)(=O)NCc2ccc3c(c2)OCO3)cc1C | 71 | - | - | - | - | - | - | -
Cc1cc2c(c(=O)n1C1CC1)C(c1cccc(Cl)c1)C(C#N)=C(N)O2 (stereo not drawn) | 93 | - | - | - | - | - | - | -
C/C=C/c1ccc2c(c1)O[C@H](CN(C)Cc1ccccn1)[C@H](C)CN([C@H](C)CO)S2(=O)=O | . | . | . | . | - | . | . | .
COCCNC(=O)C[C@H]1C=C[C@H](NC(=O)NC2CCCC2)[C@@H](CO)O1 | . | . | . | . | - | . | . | .
SMILES | GRK2 inh | CAL PDZ FP-1 | Tn7 DDE FP | DDE Tn6 FP inh | ARNT TACC3 PPI | CAL PDZ FP-2 | GRK2 CP1 | FAM quench CP1 | others
CC(C)c1ccc(/C=C/C(=O)Nc2nn[nH]n2)cc1 | - | . | . | . | . | . | . | .
COc1ccc(S(=O)(=O)Nc2ccc3c(c2)C(=O)N([C@@H](C)CO)C[C@H](C)[C@H](CN(C)Cc2ccc(C(=O)O)cc2)OCCCC[C@H](C)O3)cc1 | . | . | . | . | - | . | . | .
O=C(c1ccc(=O)[nH]c1)N1CCN(S(=O)(=O)c2ccccc2)CC1 | - | - | - | - | - | - | . | .
O=C(Nc1ccc2c(c1)OCO2)Nc1ccc(Cl)cc1Cl | 92 | - | - | - | - | - | - | -
COc1ccc(-c2cc3cc4c(cc3cn2)OCO4)cc1 | 41 | - | - | - | - | - | . | . | GRK2 CP2=-;FAM quench SP=-
CN(CC1COc2ccccc2O1)C(=O)c1cccc(S(=O)(=O)N2CCCC2)c1 (stereo not drawn) | - | - | - | - | - | - | . | .
Cc1ccc(N(CN2CCCC2=O)C(=O)c2ccccc2)cc1 | 67 | - | - | - | - | - | - | -
CCOC(=O)N1CCN(C(=O)CCC(=O)N2CCOc3ccc(C)cc32)CC1 | 93 | - | - | - | - | - | - | -
COc1ccc(NC(=O)CCS(=O)(=O)c2cccc3nonc23)c(OC)c1 | - | - | - | - | - | - | . | . | GRK2 CP2=-;FAM quench SP=-
COc1ccccc1NC(=O)N1C[C@@H]2[C@H](c3ccccc31)[C@@H](CO)N2C(C)=O | . | . | . | . | - | . | . | .
CN(c1ccc(OCC(=O)Nc2ccc(S(N)(=O)=O)cc2)cc1)S(=O)(=O)c1ccc(F)cc1 | . | - | - | - | - | - | . | .
COc1ccc(NC(=O)CSc2nncn2C)c([N+](=O)[O-])c1 | 51 | - | - | - | - | . | - | -
O=c1c(C=NCCCO)c(-c2ccccc2)[nH]n1-c1nc2ccccc2s1 | - | . | - | - | - | - | . | .
